Experimental findings from ChEMBL document CHEMBL3632578, “Identification of β-Lapachone Analogs as Novel MALT1 Inhibitors To Treat an Aggressive Subtype of Diffuse Large B-Cell Lymphoma” (J Med Chem, 2015) are described below.

Experiment [1] addresses T1, Mucosa-associated lymphoid tissue lymphoma translocation protein 1 (Homo sapiens, UniProt Q9UDY8).
T1 sequence (Q9UDY8 whole entry): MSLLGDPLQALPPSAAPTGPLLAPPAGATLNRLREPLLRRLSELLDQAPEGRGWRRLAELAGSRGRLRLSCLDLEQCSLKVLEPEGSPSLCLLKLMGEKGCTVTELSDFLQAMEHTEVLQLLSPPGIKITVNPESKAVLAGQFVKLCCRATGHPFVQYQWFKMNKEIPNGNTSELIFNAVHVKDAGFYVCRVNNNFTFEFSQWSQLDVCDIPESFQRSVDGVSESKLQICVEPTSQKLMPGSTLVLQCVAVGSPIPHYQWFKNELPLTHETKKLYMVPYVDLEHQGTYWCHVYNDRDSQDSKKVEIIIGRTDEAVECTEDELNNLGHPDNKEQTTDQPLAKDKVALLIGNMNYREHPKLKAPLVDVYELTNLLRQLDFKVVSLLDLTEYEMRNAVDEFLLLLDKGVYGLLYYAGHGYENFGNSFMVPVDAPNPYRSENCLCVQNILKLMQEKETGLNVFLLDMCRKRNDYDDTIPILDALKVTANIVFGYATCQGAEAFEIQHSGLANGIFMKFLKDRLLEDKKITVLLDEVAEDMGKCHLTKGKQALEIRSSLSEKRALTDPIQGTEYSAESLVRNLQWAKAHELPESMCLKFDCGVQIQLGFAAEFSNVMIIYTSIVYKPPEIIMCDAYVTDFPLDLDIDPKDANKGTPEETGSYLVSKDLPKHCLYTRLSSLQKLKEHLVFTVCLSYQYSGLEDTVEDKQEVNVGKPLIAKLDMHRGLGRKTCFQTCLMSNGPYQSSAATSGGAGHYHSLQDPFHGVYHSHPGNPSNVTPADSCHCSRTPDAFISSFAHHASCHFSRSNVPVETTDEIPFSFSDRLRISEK
As to the kind of experiment: Inhibition of MALT1 in human Jurkat cell lysate preincubated for 2 hrs followed by addition of 25 uM Ac-LRSR-AMC substrate for 3 hrs by fluorescence based assay. The experiment is classed as cell-free. The method in brief:
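MALT1 paracaspase activity in Jurkat cell lysate, read as fluorescence from AMC (7-amino-4-methylcoumarin) released when MALT1 cleaves the fluorogenic tetrapeptide Ac-LRSR-AMC. Inhibition is taken against an untreated control. IC50 is the mean of two independent experiments, each run in duplicate.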

Experiment [2] is described as follows: Antiproliferative activity against human OCI-LY3 cells after 48 hrs by MTT assay. The note with it: OCI-Ly3, 48 h. In kind it is functional, cell-based. In general terms: Tetrazolium dyes change colour on reduction, which living cells bring about.
The target of experiment [3] is T1, Mucosa-associated lymphoid tissue lymphoma translocation protein 1. Nature of the experiment: Inhibition of His-tagged human MALT1 (catalytic domain-339-719 aa) by fluorescence based assay using 25 uM Ac-LRSR-AMC as substrate.
In experiment [4] the target is T2, Mucosa-associated lymphoid tissue lymphoma translocation protein 1 (Homo sapiens) (UniProt Q9UDY8).
T2 sequence (whole entry): T1 sequence (Q9UDY8 whole entry)
As to the kind of experiment: Inhibition of MALT1 paracaspase activity in human OCI-LY3 cells assessed as decrease in cleaved CYLD level after 24 hrs by western blot analysis. In kind it is cell-based. On the technique in general: In western blotting, separated proteins are transferred to a membrane and probed.

A further experiment relates to HuT78. As to the kind of experiment: Antiproliferative activity against human HUT78 cells. In kind it is functional, cell-based.
Experiment [5] is described as follows: Antiproliferative activity against human NK92 cells. The experiment is classed as functional, cell-based.
Experiment [6] in a line: Antiproliferative activity against human MJ cells. The experiment is classed as functional, cell-based.
The next experiment has as its system A549. As to the kind of experiment: Antiproliferative activity against human A549 cells. In kind it is functional, cell-based.
A short description of experiment [7]: Antiproliferative activity against human SupT1 cells. The experiment is classed as functional, cell-based. The note with it: SUP-T1.

Some results are limits rather than exact numbers.

A word on the IC50: it is the midpoint of a concentration-inhibition curve. In the case of `O=C1C=C(NC2CCN(Cc3ccccc3)C2)c2ccccc2C1=O` (stereo not drawn), the IC50 in [1] is 1.5 µM; in experiment [2] it was greater than 10 µM.

In [1], `CC(C)=CCC1=C(O)C(=O)c2cc(F)ccc2C1=O` came in with an IC50 greater than 10 µM. Same read-out and setting: under `O=C1C=C(NCCCN2CCCC2)c2ccccc2C1=O` stands 11.9 µM; under `CC(C)(C)OC(=O)NCCNC1=CC(=O)C(=O)c2ccccc21`, 14.9 µM. The same measure, in the same setting: under `O=C(CNC1=CC(=O)C(=O)c2ccccc21)NCCc1ccccc1` stands 3.1 µM.

Consider `CC1(C)CCC2=C(O1)c1ccc(F)cc1C(=O)C2=O`, for which the figures for the half-inhibitory concentration (IC50) in experiment [3] and in experiment [2] were 1.5 µM and 3.3 µM, respectively. The inhibition result in experiment [4] is “Dose-dependent effect”. `CC1(C)CCC2=C(O1)c1cc(O)ccc1C(=O)C2=O`: the IC50 in experiment [3] is 9.3 µM.

In turn, `O=C1C=C(NCC(=O)N2CCCC2)c2ccccc2C1=O` yielded a half-inhibitory concentration (IC50) in experiment [1] of 4.1 µM. For `O=C1C=C(NC2CCN(Cc3ccccc3)CC2)c2ccccc2C1=O`, the half-inhibitory concentration (IC50) in experiment [1] is 5.4 µM.

With `CC1(C)CCC2=C(O1)c1ccc(C#N)cc1C(=O)C2=O`, the IC50 in experiment [3] was found to be 1.6 µM; in the experiment on HuT78 it was 12.3 µM; in experiment [5], 17 µM; in experiment [6], 16.7 µM; in [2], 1.5 µM; in the experiment on A549, 5.7 µM. For the same compound, in experiment [7], the half-maximal inhibitory concentration (IC50) was found to be 5.6 µM. Besides, the inhibition result in experiment [4] was “Dose-dependent effect”.

As for `COc1ccc2c(c1)C1=C(CCC(C)(C)O1)C(=O)C2=O`, the figures for the IC50 in experiment [3] and in experiment [2] were 9.2 µM and 17 µM, respectively. As for `COCCOc1nc(-c2ccc(Cl)c(Cl)c2)n(-c2ccc(NC(=O)CCl)cc2)n1`, the IC50 in [3] was determined as 3.3 µM; in experiment [2] it was 2.6 µM.

For the compound `CC(C)NC1=CC(=O)C(=O)c2ccccc21`, in experiment [1], the IC50 turned out to be 20.4 µM. For the compound `COCCNC1=CC(=O)C(=O)c2ccccc21`, the IC50 in experiment [1] was 7.8 µM; in [2], greater than 10 µM.

The compound `O=C1C=C(NCCN2CCOCC2)c2ccccc2C1=O` displayed an IC50 in experiment [1] of 21.9 µM.

For `CC1(C)CCC2=C(O1)c1ccccc1C(=O)C2=O` [LAPACHONE], the 50% inhibitory concentration (IC50) in experiment [1] came out at 1.9 µM; in experiment [3] it was 1.2 µM; in experiment [2], 4 µM. For the compound `COc1cc2c(cc1OC)C(=O)C1=C(CCC(C)(C)O1)C2=O`, in [1], the IC50 is greater than 10 µM.

In experiment [1], `O=C1C=C(NCCCN2CCCC2=O)c2ccccc2C1=O` came in with an IC50 of 14.4 µM. Consider `COc1ccc2c(c1)C(=O)C(=O)C1=C2OC(C)(C)CC1`, for which the IC50 stood at 0.6 µM in [3] and 3.1 µM in [2]. In the case of `CC1(C)CCC2=C(O1)c1ccc([N+](=O)[O-])cc1C(=O)C2=O`, the IC50 in [3] worked out at 0.4 µM; in [2], 4.6 µM. On to `CC1(C)CCC2=C(O1)c1ccc(Br)cc1C(=O)C2=O`, for which the IC50 stood at 9.2 µM in experiment [3] and 4.1 µM in experiment [2]. Consider `CNC(=O)CNC1=CC(=O)C(=O)c2ccccc21`, for which the IC50 in experiment [1] was determined as 3 µM; in experiment [2], 9.4 µM.

For `CN(C)C1=CC(=O)C(=O)c2ccccc21`, the IC50 is 2.5 µM in experiment [1] and greater than 10 µM in experiment [2]. In the case of `COc1cc2c(cc1OC)C1=C(CCC(C)(C)O1)C(=O)C2=O`, the IC50 in [3] stood at 2.3 µM; in [2], 8.5 µM. Consider `O=C1C=C(NCCc2ccccc2)c2ccccc2C1=O`, for which the IC50 in [1] is greater than 100 µM. With `CC(C)=CCC1=C(O)C(=O)c2cc(Br)ccc2C1=O`, the IC50 in [1] was greater than 10 µM.

In experiment [1], `CN(C)CCNC1=CC(=O)C(=O)c2ccccc21` displayed an IC50 of 1.6 µM.
